Compound activity (PubChem BioAssay)
PHOSPHO1 inh: blocks human PHOSPHO1 phosphatase activity | recombinant PHOSPHO1, absorbance phosphatase assay | inhibition, % at 13.3 µM | 290,000 compounds, 1.1% hits | Q8TCT1 | AID 1565; in the data active means inhibition above about 60%
HMGR II inh: inhibitors of class II HMG-CoA reductase from Enterococcus faecalis; AID 1066; purified E. faecalis HMGR, NADPH absorbance 340 nm kinetic; 190,000 compounds, 0.41% hits; inhibition, % at 10 µM;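 active means inhibition above a set limit, the median over all tested compounds plus 3 SD, cut at about 9.5% in these data; inconclusive means no clear call, values can overlap the other calls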;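 further: enzyme runs in reverse so mevalonate oxidation gives rising NADPH absorbance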
Runt-SMMHC FRET: Runt domain-CBFb-SMMHC interaction inhibition | AID 1434 | Q01196+Q13951 | inhibition, % at 20 µM | 220,000 compounds, 0.74% hits | Cerulean-Runt/Venus-CBFb-SMMHC FRET ratio 530/480, 1 h;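 active means mean inhibition across duplicate retests at 20 µM reaching about 50%, limit read from the data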;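 further: inhibitors lower the FRET ratio by blocking Runt binding to CBFb-SMMHC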
Target sequence (Q01196 whole entry, looked up, the tested form may be a part): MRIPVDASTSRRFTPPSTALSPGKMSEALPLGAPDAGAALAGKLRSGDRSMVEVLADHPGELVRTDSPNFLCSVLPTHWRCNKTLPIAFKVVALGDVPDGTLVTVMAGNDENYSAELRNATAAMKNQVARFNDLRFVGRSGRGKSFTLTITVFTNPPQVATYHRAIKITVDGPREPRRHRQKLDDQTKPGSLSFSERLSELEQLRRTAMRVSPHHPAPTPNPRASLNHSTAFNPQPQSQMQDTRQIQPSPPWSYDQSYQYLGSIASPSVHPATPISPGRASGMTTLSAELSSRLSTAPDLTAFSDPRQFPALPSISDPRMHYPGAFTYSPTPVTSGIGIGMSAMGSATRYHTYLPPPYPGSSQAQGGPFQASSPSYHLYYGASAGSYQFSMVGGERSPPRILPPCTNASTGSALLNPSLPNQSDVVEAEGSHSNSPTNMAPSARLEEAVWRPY
Target sequence (Q13951 whole entry, looked up, the tested form may be a part): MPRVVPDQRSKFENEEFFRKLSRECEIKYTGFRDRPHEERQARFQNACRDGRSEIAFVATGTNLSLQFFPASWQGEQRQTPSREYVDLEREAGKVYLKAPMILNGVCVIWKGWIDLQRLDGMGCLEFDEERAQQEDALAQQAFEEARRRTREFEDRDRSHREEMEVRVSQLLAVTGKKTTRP
Runt-CBFb FRET: inhibitors of human RUNX1 Runt domain binding to CBFb | Q01196+Q13951 | Cerulean-Runt/Venus-CBFb FRET ratio 530/480, 1 h | inhibition, % at 20 µM | 220,000 compounds, 0.46% hits | AID 1496;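 active means inhibition over about 50% at 20 µM in the single-dose screen, limit read from the data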
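Doses: 20 µM compound in 1% DMSO | Material: Cerulean-labeled Runt domain protein | Amount: Each fluorescent fusion protein 100 nM | Schedule: Two 1 h room-temperature incubations shielded from light | Measured by: FRET fluorescence | Evaluation: Loss of energy transfer signal | Controls: Unlabeled CBFb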
Wee1 degr inh: human Wee1 degradation inhibition, primary screen; P30291; HeLa Luc-Wee1K328M stability, luciferase luminescence; 100% = proteasome inhibitor MG132 effect; reporter increase, % at 5 µM; 220,000 compounds, 1.2% hits;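 active means activation above the mean of all tested compounds plus 3 SD, set per screening run, cut at about 8.8% in these data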;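 further: cells exposed to compound for 20 h before luminescence read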
RanGTP-Imp inh: inhibitors of RanGTP-importin-beta interaction, primary screen, biochemical, FRET, CFP-Ran, YFP-importin-beta, homogeneous; cell-free CFP-Ran/YFP-importin-beta FRET ratio; inhibition, % (test concentration not listed); 300,000 compounds, 1.1% hits;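 active means more than half of the replicate wells show a fall in the fluorescence ratio signal beyond about 16%, limit read from the data, passing the limit was not always enough; inconclusive means exactly half of the replicate wells pass the set limit; inactive means fewer than half of replicates pass the limit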
YIC counter: counter-screen YIC FRET for RanGTP-importin-beta inhibitors | IC50, µM | 1,000 compounds, 40% hits | shares compounds with RanGTP-Imp inh | Purified YIC probe, intramolecular FRET ratio YFP/CFP | AID 435026;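 active means fitted half-maximal inhibitory concentration no more than tenfold above the top dose tested; inconclusive means flat fit with 30 to 70% activity, or poor fit; inactive means half-maximal concentration beyond tenfold above the top dose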
Each line names hits and unclear results; the compound was inactive in the other large screens (follow-up assays come after a bar, where shown). Only some compounds are listed: those with a hit (about 3.4% of all), similar ones and a draw of the others.

COc1ccc(CCn2c(-c3ccc(Cl)cc3)n[nH]c2=S)cc1OC	none
COC(=O)c1cc(=O)n2c(sc3ccccc32)c1C#N	Runt-SMMHC FRET 88.1, Runt-CBFb FRET 66.3, RanGTP-Imp inh 44.8 (no result: HMGR II inh) | YIC counter 4.11
COc1ccc(OC)c(NC(=O)C(CCSC)NS(=O)(=O)c2cccs2)c1 (centres undefined)	none (no result: HMGR II inh, Runt-SMMHC FRET, Runt-CBFb FRET, Wee1 degr inh)
COc1ccc(/C(O)=C2/C(=O)C(=O)N(CCCN3CCOCC3)C2c2ccc(C(C)C)cc2)cc1 (centres undefined)	none (no result: HMGR II inh, Runt-SMMHC FRET, Runt-CBFb FRET, Wee1 degr inh)
CCOC(=O)c1c(NC(=O)Cc2ccccc2)sc2c1CCN(CC)C2	RanGTP-Imp inh 54.9 (no result: HMGR II inh, Runt-SMMHC FRET, Runt-CBFb FRET, Wee1 degr inh) | YIC counter inactive
CCC(C)(C)NC(=O)CN(Cc1ccc2c(c1)OCO2)C(=O)CCC(=O)Nc1cc(C)ccn1	none (no result: HMGR II inh, Runt-SMMHC FRET, Runt-CBFb FRET, Wee1 degr inh)
COC(=O)NC1(C(=O)O)CCCC1	none (no result: HMGR II inh)
CCOC(=O)CSc1nc2ccccc2n1CC(=O)N(C(C)C)C(C)C	none
Cc1noc(C)c1NC(=O)N(C)C[C@@H]1Oc2ccc(N(C)C)cc2CC(=O)N([C@H](C)CO)C[C@H]1C	none (no result: PHOSPHO1 inh, HMGR II inh, Runt-SMMHC FRET, Runt-CBFb FRET, Wee1 degr inh, RanGTP-Imp inh) | YIC counter inactive
O=C(Oc1c(CN2CCOCC2)cc(Cl)c2cccnc12)c1ccccc1	RanGTP-Imp inh 15.5 (no result: Runt-CBFb FRET) | YIC counter inactive
COc1ccc(C(=O)Oc2c(CN3CCOCC3)cc(Cl)c3cccnc23)cc1OC	none (no result: PHOSPHO1 inh, HMGR II inh, Runt-SMMHC FRET, Runt-CBFb FRET)
CCOC(=O)c1c(NC(=O)Nc2ccc(F)cc2)sc2c1CCN(C)C2	RanGTP-Imp inh 20.5 (no result: HMGR II inh) | YIC counter inactive
C/C(=N\NC(=S)NCc1ccccc1)c1cccc(Br)c1	RanGTP-Imp inh 46.1 | YIC counter inactive
O=[N+]([O-])c1ccc(CNC2CCCc3ccccc32)cc1 (centres undefined)	Runt-SMMHC FRET 72.2, RanGTP-Imp inh 25.3 | YIC counter inactive
CCOc1ccc2nnnn2n1	none
CCN1CCc2c(sc(NC(=O)Cc3ccccc3)c2C(=O)OC)C1	RanGTP-Imp inh 42.2 (no result: HMGR II inh, Runt-SMMHC FRET, Runt-CBFb FRET, Wee1 degr inh) | YIC counter inactive
O=C(NC(=S)Nc1ccc(F)c(Cl)c1)C1CC1	none (no result: HMGR II inh, Runt-SMMHC FRET, Runt-CBFb FRET, Wee1 degr inh)
COc1ccc2c(c1)C(c1ccc(C)o1)=NNC(c1cccnc1)=N2	RanGTP-Imp inh 21.1 | YIC counter inactive
CCOC(=O)c1sc(NC(=O)Nc2ccc(F)cc2)nc1C	RanGTP-Imp inh 18.4 | YIC counter inactive
CCOC(=O)c1c(/N=C/c2ccc(C)cc2O)sc2c1CCN(C)C2	RanGTP-Imp inh 59.8 (no result: HMGR II inh) | YIC counter inactive
CN(C)c1ccnc(SCc2ccccc2Cl)c1C#N	none
Cc1cc(N/N=C/c2ccco2)c2ccccc2n1	none
CN1CCN(c2nc3c(c(=O)[nH]c(=O)n3C)n2Cc2ccc([N+](=O)[O-])cc2)CC1	none (no result: HMGR II inh, Runt-SMMHC FRET, Runt-CBFb FRET, Wee1 degr inh)
COc1cc2c(cc1OC)CN(C(=O)Cc1c(F)cccc1Cl)CC2	none (no result: HMGR II inh, Runt-SMMHC FRET, Runt-CBFb FRET, Wee1 degr inh)
N#Cc1c2ncn(CC(=O)c3ccc(Br)cc3)c(=O)c2c2n1CCC2	RanGTP-Imp inh 16.1 | YIC counter inactive
Cn1c(N/N=C/c2cc3ccccc3nc2Cl)nc2ccccc21	RanGTP-Imp inh 17.3 | YIC counter inactive
COc1cccc(OC)c1NC(=O)C1CCCN1C(=O)Nc1cccc(Cl)c1 (centres undefined)	none (no result: HMGR II inh, Runt-SMMHC FRET, Runt-CBFb FRET, Wee1 degr inh)
C/C(N)=N\S(=O)(=O)c1ccc(Cl)cc1	none
Cc1nc2nc(CCNS(=O)(=O)c3ccc(Cl)cc3)cn2nc1C	RanGTP-Imp inh 17.7 (no result: HMGR II inh, Runt-SMMHC FRET, Runt-CBFb FRET, Wee1 degr inh) | YIC counter 32.2
CCOC(=O)c1c(NC(=O)C2CCCCC2)sc2c1CCN(C(C)C)C2	RanGTP-Imp inh 40.4 (no result: HMGR II inh, Runt-SMMHC FRET, Runt-CBFb FRET, Wee1 degr inh) | YIC counter inactive
O=C(CN1CCN(C/C=C/c2ccccc2)CC1)NC(=O)NC1CCCCC1	RanGTP-Imp inh 28.7 | YIC counter inactive
C=CCN1C(=O)C2(C(C#N)=C(N)Oc3n[nH]c(CCC)c32)c2ccccc21 (centres undefined)	none
Cn1c(CSc2nc3ccccc3s2)nnc1SCC(=O)NCc1ccccn1	none
